Hits are enriched below; roughly 2.9% of the tested compounds scored in any of these assays.
DENV2 CPE: protects cells from dengue virus 2 cytopathic effect; DENV2-infected cells, cytopathic effect rescue, plate reader; CPE inhibition, % at 9.99 µM; 350,000 compounds, 1.7% hits; AID 651640; in the data active means CPE inhibition above about 20%, passing the limit was not always enough; inconclusive means no clear call, values can overlap the other calls; tested in BHK-21 cells;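 further: 0% = median of neutral control wells and 100% = median of positive control wells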
S100A4 MyoIIA: inhibitors of human S100A4 binding to myosin IIA peptide; P26447; S100A4/TAMRA-MyoIIA peptide fluorescence polarization; inhibition, % at 10.7 µM; 360,000 compounds, 0.14% hits; AID 652163;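 active means mean inhibition of at least 70% across replicates, with every replicate also reaching that level; inconclusive means mean inhibition reaches 70% but some replicates fall short; inactive means mean inhibition below 70%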
Target sequence (P26447 whole entry, looked up): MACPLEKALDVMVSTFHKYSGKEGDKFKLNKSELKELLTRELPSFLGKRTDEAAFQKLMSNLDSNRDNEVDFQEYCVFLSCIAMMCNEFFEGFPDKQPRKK
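Material: S100A4 monomer protein | Medium: HEPES pH 7.2 with CaCl2, KCl, NaCl, DTT, Triton | Reagent: Labelled myosin peptide probe, 5 nM | Doses: One dose per compound | Times: 5 min incubation before reading | Benchmarks: Neutral control DMSO, positive control TFP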
SIRT5 block: sirtuin-5 (human) deacylase inhibition. Q9NXA8. Purified SirT5, succinyl-peptide AMC, trypsin-coupled fluorescence. inhibition, % at 15 µM. 330,000 compounds, 1.1% hits. AID 652115; in the data active means inhibition above about 15%; inconclusive means no clear call, values can overlap the other calls
Target sequence (Q9NXA8 whole entry, looked up): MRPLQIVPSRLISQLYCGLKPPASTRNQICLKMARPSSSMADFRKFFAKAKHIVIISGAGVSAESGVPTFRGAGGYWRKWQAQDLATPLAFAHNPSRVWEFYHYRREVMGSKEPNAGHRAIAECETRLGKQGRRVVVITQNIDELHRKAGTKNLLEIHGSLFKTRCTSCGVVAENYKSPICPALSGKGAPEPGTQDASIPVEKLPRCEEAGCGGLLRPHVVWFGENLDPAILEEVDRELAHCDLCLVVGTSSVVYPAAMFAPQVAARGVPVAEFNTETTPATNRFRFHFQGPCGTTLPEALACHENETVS
PGC1a acetyl inh: lowers PGC1a acetylation signal in U2OS cells. AlphaScreen anti-acetyl-lysine; with virally co-expressed GCN5 acetyltransferase. inhibition, % at 15.6 µM. 350,000 compounds, 0.17% hits;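 active means every replicate shows inhibition of at least 40%; inconclusive means mean inhibition at least 40% but some replicate below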;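 further: 0% = neutral control wells and 100% = positive control wells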
Statin myotox sup: suppressors of simvastatin-induced myotoxicity in C2C12 myotubes; rescue of ATP level, % at 7.49 µM; ATP luminescence, 48 h; scaled: DMSO 0, geranylgeraniol control 100; 330,000 compounds, 0.78% hits; AID 602340;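 active means mean ATP rescue above about 67%, or every replicate alone reaching that limit, limit read from the data, passing the limit was not always enough; inconclusive means no clear call, values can overlap the other calls; inactive means mean under the limit and some replicate under it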;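 further: myotubes were challenged with 10 µM simvastatin during compound exposure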
An asterisk follows results filed as active.

`COc1cccc(C(=O)Nc2ccc3c(c2)C(=O)N(C)[C@H]2CC[C@H](CC(=O)NCCCN4CCOCC4)O[C@@H]2CO3)c1` gave DENV2 CPE -3, S100A4 MyoIIA inconclusive, SIRT5 block 4 and Statin myotox sup -14.
O=C(Nc1ccccc1)N1CCCCN2[C@@H](CO)[C@@H](c3ccc(Br)cc3)[C@@H]2C1 was read as DENV2 CPE 33*, S100A4 MyoIIA 0, SIRT5 block 7, PGC1a acetyl inh 1 and Statin myotox sup -27.
COc1cccc(NC(=O)N2CC(=O)N3[C@H](CO)[C@@H](c4ccc(C#CCC5CCCC5)cc4)[C@@H]3C2)c1 was read as DENV2 CPE 1, S100A4 MyoIIA -2, SIRT5 block 24* and PGC1a acetyl inh -9.
For CCCCOC(=O)CSc1nnc(N)s1 the results were PGC1a acetyl inh -2 and Statin myotox sup -11.
`C[C@@H]1CN([C@@H](C)CO)C(=O)c2cc(C#CC3CCCCC3)cnc2O[C@H]1CN(C)C(=O)NC1CCCC1` gave DENV2 CPE -9, S100A4 MyoIIA 11, SIRT5 block 3, PGC1a acetyl inh -1 and Statin myotox sup 12.
`O=C(N[C@@H](Cc1ccccc1)C(=O)NC1CC1)c1ccc(Cl)cc1` gave DENV2 CPE 9, S100A4 MyoIIA -1, SIRT5 block 25*, PGC1a acetyl inh -7 and Statin myotox sup -9.
Screening Cc1ccc(-c2cc(C(F)F)n3ncc(C(=O)Nc4c(C)nn(Cc5ccccc5Cl)c4C)c3n2)cc1 returned PGC1a acetyl inh -6 and Statin myotox sup 80*.
For COc1ccc(NC(=O)Nc2ccc3c(c2)CC(=O)N([C@@H](C)CO)C[C@H](C)[C@@H](CN(C)C(=O)Nc2ccc(F)cc2)O3)cc1 the results were DENV2 CPE -1, S100A4 MyoIIA -2, SIRT5 block 2, PGC1a acetyl inh 7 and Statin myotox sup 30.
COc1ccc(O[C@H]2C=C[C@@H](c3ccccc3)O[C@@H]2CO/N=C(\C)CCN2CCCCc3nc(C)c(C)cc32)cc1 was read as DENV2 CPE 36*, S100A4 MyoIIA -8 and SIRT5 block -3.
Screening CCCN1C[C@@H](C)[C@@H](OC)CN(C)C(=O)c2cc(NC(=O)C3CCOCC3)ccc2OC[C@@H]1C returned DENV2 CPE -3, S100A4 MyoIIA -15, SIRT5 block -3, PGC1a acetyl inh -4 and Statin myotox sup 3.
O=C(c1cccc(Cl)c1)N1CCC2(CC1)NCCc1[nH]cnc12 was read as DENV2 CPE 27*, S100A4 MyoIIA -2, SIRT5 block 5 and Statin myotox sup -21.
For CCOC(=O)[C@]12CCC=C1N(Cc1ccc3c(c1)OCO3)C(=O)[C@H](CC(=O)NCCCCc1ccccc1)C2 the results were DENV2 CPE 0 and S100A4 MyoIIA 4.
`Cc1nc(Nc2ccccc2)sc1C(=O)Nc1ccccc1` gave DENV2 CPE 0, S100A4 MyoIIA -3 and SIRT5 block -1.
For CN(C)C(=O)C[C@@H]1CC[C@@H]2[C@@H](COc3ccc(NC(=O)Nc4cccc(Cl)c4)cc3C(=O)N2C)O1 the results were DENV2 CPE 1, S100A4 MyoIIA 0, SIRT5 block -2, PGC1a acetyl inh 5 and Statin myotox sup -23.
`COc1ccc(S(=O)(=O)N(C)C[C@@H]2Oc3cc(C4=CCCC4)ccc3S(=O)(=O)N([C@H](C)CO)C[C@H]2C)cc1` gave DENV2 CPE -5, S100A4 MyoIIA -2, SIRT5 block 9, PGC1a acetyl inh -9 and Statin myotox sup -67.
`C[C@H](CO)N1C[C@H](C)[C@H](CN(C)Cc2ccccc2)Oc2ccc(NS(=O)(=O)c3ccccc3)cc2CC1=O` gave DENV2 CPE 55*, S100A4 MyoIIA 87*, SIRT5 block 6, PGC1a acetyl inh 6 and Statin myotox sup 18.
Screening C[C@@H]1CN([C@H](C)CO)C(=O)c2cc(NC(=O)Nc3ccc(C(F)(F)F)cc3)ccc2O[C@@H](C)CCCCO[C@H]1CN(C)S(=O)(=O)c1ccccc1 returned DENV2 CPE 5, S100A4 MyoIIA -10, SIRT5 block 4 and PGC1a acetyl inh -4.
`COc1ccc(C#Cc2ccc3c(c2)[C@]2(C(=O)N3)[C@H](c3ccc(OCCO)cc3)N3[C@H](c4ccccc4)[C@H](c4ccccc4)OC(=O)[C@H]3[C@@H]2C(=O)N2CCc3cc(OC)c(OC)cc3C2)cc1` gave DENV2 CPE 6, S100A4 MyoIIA -49, SIRT5 block 15* and PGC1a acetyl inh 5.
For O=C(C[C@H]1C[C@H]2c3cc(NS(=O)(=O)c4ccc(F)cc4)ccc3O[C@H]2[C@@H](CO)O1)NCc1ccc(Cl)cc1 the results were DENV2 CPE -3, S100A4 MyoIIA 5, SIRT5 block 0, PGC1a acetyl inh -10 and Statin myotox sup 6.
For Cc1ccc(-c2csc(NC(=O)c3ccc(-c4ccccc4)cc3)n2)o1 the results were PGC1a acetyl inh 2 and Statin myotox sup 89*.
Screening COc1ccc2c3c(n(C)c2c1)[C@H](CO)N(Cc1ccccn1)CC31CCN(Cc2ccccn2)CC1 returned DENV2 CPE -2, S100A4 MyoIIA 28 and SIRT5 block -2.
Screening COc1ccccc1C(=O)Nc1ccc2c(c1)C(=O)N(C)C[C@@H](OC)[C@H](C)CN(C)[C@@H](C)CO2 returned DENV2 CPE 47*, S100A4 MyoIIA 7, SIRT5 block 6, PGC1a acetyl inh -48 and Statin myotox sup 13.
`COCC(=O)N1[C@H](CO)[C@@H](c2ccccc2)C12CN(C(=O)Nc1ccccc1F)C2` gave DENV2 CPE 18, S100A4 MyoIIA 8, SIRT5 block 1 and PGC1a acetyl inh 0.
Screening CCCN1CCCCC(NC(=O)c2ccc(C)cc2C)C1=O (stereo unspecified) returned DENV2 CPE -5 and S100A4 MyoIIA 24.
O=C(CN1CCOCC1)N1CC[C@H]2[C@H](CO)Nc3ccc(Br)cc3[C@H]21 was read as DENV2 CPE -9, PGC1a acetyl inh 7 and Statin myotox sup -5.

High-throughput results as filed in PubChem BioAssay.
